Results gathered from unrelated publications.
Each line is one published result; the experiments were not run side by side.
CSF1R: Macrophage colony-stimulating factor 1 receptor (CSF1R, Homo sapiens, UniProt P07333)
Tumor necrosis factor receptor superfamily member 9: Tumor necrosis factor receptor superfamily member 9 (Homo sapiens, UniProt Q07011)

| SMILES | target | assay | endpoint | value |
| --- | --- | --- | --- | --- |
| CNC(=O)c1cc2c(Oc3ccc(NC(=O)C4(C(=O)Nc5ccc(F)cc5)CC4)cc3)ccnc2cc1OC | Hepatocyte growth factor receptor (MET, Homo sapiens, UniProt P08581) | enzyme activity, inhibitor, radiometric | IC50 | 10 nM |
| CC#CC(=O)N1CC[C@@H](n2cc(-c3ccc(Oc4c(F)cccc4F)cc3)c3c(N)n[nH]c(=O)c32)C1 | Tyrosine-protein kinase JAK3 (JAK3, Homo sapiens, UniProt P52333) | binding, competition with immobilised ligand | Kd | > 3000 nM |
| Cc1cnc(-c2ccc(-c3ccc(NC(=O)Nc4c(F)cc(F)cc4F)cc3F)c3c2C(=O)NC3)[nH]1 | CSF1R | binding, competition with immobilised ligand | Kd | 1 nM |
| CC/C=C\C/C=C\C/C=C\C/C=C\C/C=C\C/C=C\CCC(=O)O | Nuclear receptor subfamily 4 group A member 2 (Homo sapiens, UniProt P43354) | binding | Kd | 30000 nM |
| CCCC[C@@H]1NC(=O)[C@H](Cc2ccc(O)cc2)NC(=O)[C@@H]2CCCN2C(=O)[C@H](CC(=O)O)NC(=O)[C@H](C)NC(=O)[C@H](Cc2ccccc2)NC(=O)[C@@H]2CSCCC(=O)N3CN(CN(C3)C(=O)CCSC[C@@H](C(=O)N[C@@H](C)C(N)=O)NC1=O)C(=O)CCSC[C@H](NC(C)=O)C(=O)N[C@@H](CC(C)(C)C)C(=O)N1CCC[C@H]1C(=O)N[C@@H](CCCCNC(=O)CCc1cn(CC(=O)N[C@H]3CSCCC(=O)N4CN5CN(C4)C(=O)CCSC[C@H](NC(=O)[C@@H](CC(=O)O)NC(=O)[C@H](Cc4cccc6ccccc46)NC(=O)[C@@H]4CCCN4C3=O)C(=O)N[C@@H](CCSC)C(=O)N[C@@H](CCCCNC(=N)N)C(=O)N[C@@H](CC(=O)O)C(=O)N[C@@H](Cc3c[nH]c4ccccc34)C(=O)N[C@@H](CO)C(=O)N[C@@H]([C@@H](C)O)C(=O)N3CCC[C@H]3C(=O)N3C[C@H](O)C[C@H]3C(=O)N[C@@H](Cc3c[nH]c4ccccc34)C(=O)N[C@H](C(N)=O)CSCCC5=O)nn1)C(=O)N[C@H](C)C(=O)N1CCC[C@H]1C(=O)N[C@@H](Cc1ccc(O)cc1)C(=O)N2 | Tumor necrosis factor receptor superfamily member 9 | binding, SPR | Kd | 12 nM |
| Cc1ccc(C)c(OCCCC(C)(C)C(=O)O)c1 | Peroxisome proliferator-activated receptor alpha (PPARA, Homo sapiens, UniProt Q07869) | reporter gene, agonist, luciferase | EC50 | 58000 nM |
| Cc1cc(Nc2cc3ncccc3c(N[C@@H]3C[C@H]4CC[C@@H](C3)N4CCC#N)n2)n[nH]1 | CSF1R | binding, competition with immobilised ligand | Kd | 1100 nM |
| CCCC[C@@H]1NC(=O)[C@H](Cc2ccc(O)cc2)NC(=O)[C@@H]2CCCN2C(=O)[C@H](CC(=O)O)NC(=O)[C@H](C)NC(=O)[C@H](Cc2ccccc2)NC(=O)[C@@H]2CSCCC(=O)N3CN(CN(C3)C(=O)CCSC[C@@H](C(=O)N[C@@H](C)C(N)=O)NC1=O)C(=O)CCSC[C@H](NC(C)=O)C(=O)N[C@@H](CC(C)(C)C)C(=O)N1CCC[C@H]1C(=O)N[C@@H](CCC(=O)O)C(=O)N[C@H](CCCCNC(=O)CCc1cn(CC(=O)N[C@H]3CSCCC(=O)N4CN5CN(C4)C(=O)CCSC[C@H](NC(=O)[C@@H](CC(=O)O)NC(=O)[C@H](Cc4cccc6ccccc46)NC(=O)[C@@H]4CCCN4C3=O)C(=O)N[C@@H](CCSC)C(=O)N[C@@H](CCCCNC(=N)N)C(=O)N[C@@H](CC(=O)O)C(=O)N[C@@H](Cc3c[nH]c4ccccc34)C(=O)N[C@@H](CO)C(=O)N[C@@H]([C@@H](C)O)C(=O)N3CCC[C@H]3C(=O)N3C[C@H](O)C[C@H]3C(=O)N[C@@H](Cc3c[nH]c4ccccc34)C(=O)N[C@H](C(N)=O)CSCCC5=O)nn1)C(=O)N1CCC[C@H]1C(=O)N[C@@H](Cc1ccc(O)cc1)C(=O)N2 | Tumor necrosis factor receptor superfamily member 9 | binding, SPR | Kd | 9 nM |
